# Measured values as given in ChEMBL document CHEMBL1137866, “N-(1-Benzylpyrrolidin-3-yl)arylbenzamides as potent and selective human dopamine D4 antagonists” (Bioorg Med Chem Lett, 2004).
# The source made the active and inactive calls. No cut-off for these calls is given here.
# How the values were obtained:
# [1] = target: T1, D(4) dopamine receptor (Homo sapiens, UniProt P21917); experiment: Ability to displace [3H]spiperone from human Dopamine receptor D4.2 stably transfected in human embryonic kidney […] cells
# T1 sequence (P21917 whole entry): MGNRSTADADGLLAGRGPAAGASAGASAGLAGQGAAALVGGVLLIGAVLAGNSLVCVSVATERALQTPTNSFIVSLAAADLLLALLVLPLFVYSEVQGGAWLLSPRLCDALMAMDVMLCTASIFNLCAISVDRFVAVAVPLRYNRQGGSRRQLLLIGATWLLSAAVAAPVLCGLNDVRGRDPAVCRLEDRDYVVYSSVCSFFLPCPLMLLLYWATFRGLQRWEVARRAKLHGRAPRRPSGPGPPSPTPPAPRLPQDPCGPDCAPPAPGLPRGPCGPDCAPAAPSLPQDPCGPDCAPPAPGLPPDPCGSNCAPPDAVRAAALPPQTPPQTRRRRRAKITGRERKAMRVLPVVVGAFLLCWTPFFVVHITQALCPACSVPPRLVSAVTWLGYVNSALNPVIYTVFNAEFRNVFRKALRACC
# Outline: (§1)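 Radioligand binding on stably transfected cell lines: hD4 (D4.2 subtype) in HEK […] cells and hD2 (short isoform) in GH4C1 rat pituitary cells. Ki derived by Cheng–Prusoff transformation, reported as mean of at least two determinations ± SEM.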
# [2] = target: T2, D(2) dopamine receptor (Homo sapiens, UniProt P14416); experiment: Ability to displace [3H]spiperone from human Dopamine receptor D2S stably transfected in GH4C1 (rat pituitary) cells; assay type: cell-based, Pituitary gland cell; outline: as §1
# [3] = target: T3, Adrenergic receptor alpha-1 (Rattus norvegicus, UniProt P15823+P23944+P43140); experiment: Binding affinity towards Alpha-1 adrenergic receptor using 7-methoxy-[3H]-prazosin as radioligand in rat frontal cortex tissue; assay type: tissue-based
# T3 sequence (P15823 whole entry): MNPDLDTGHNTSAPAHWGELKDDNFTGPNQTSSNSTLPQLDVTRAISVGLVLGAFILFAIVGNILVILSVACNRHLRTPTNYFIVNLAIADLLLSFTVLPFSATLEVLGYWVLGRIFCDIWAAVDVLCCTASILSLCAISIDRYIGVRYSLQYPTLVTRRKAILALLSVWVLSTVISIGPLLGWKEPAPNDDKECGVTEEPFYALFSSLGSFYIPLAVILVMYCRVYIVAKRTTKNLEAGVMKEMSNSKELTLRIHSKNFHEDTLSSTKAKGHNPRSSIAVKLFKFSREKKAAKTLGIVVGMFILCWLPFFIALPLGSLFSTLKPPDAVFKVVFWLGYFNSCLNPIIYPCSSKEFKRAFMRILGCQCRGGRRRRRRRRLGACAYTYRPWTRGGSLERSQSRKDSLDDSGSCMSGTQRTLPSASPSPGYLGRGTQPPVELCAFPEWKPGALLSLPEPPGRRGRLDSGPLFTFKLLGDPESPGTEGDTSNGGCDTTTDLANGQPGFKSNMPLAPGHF
# T3 sequence (P23944 whole entry): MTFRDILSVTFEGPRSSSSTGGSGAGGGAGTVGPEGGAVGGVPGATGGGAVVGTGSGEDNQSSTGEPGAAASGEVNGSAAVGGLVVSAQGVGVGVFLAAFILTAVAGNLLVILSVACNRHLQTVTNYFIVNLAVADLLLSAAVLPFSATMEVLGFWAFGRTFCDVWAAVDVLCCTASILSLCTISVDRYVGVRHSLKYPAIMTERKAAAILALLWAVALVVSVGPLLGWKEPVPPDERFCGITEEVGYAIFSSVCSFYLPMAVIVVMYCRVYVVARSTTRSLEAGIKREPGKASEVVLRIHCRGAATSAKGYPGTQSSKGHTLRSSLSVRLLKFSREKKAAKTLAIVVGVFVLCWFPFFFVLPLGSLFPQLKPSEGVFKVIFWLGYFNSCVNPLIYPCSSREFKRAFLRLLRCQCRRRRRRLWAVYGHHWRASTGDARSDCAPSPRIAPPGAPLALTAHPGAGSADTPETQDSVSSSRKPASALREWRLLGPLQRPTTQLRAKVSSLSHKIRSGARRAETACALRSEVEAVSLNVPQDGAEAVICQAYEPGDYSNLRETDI
# T3 sequence (P43140 whole entry): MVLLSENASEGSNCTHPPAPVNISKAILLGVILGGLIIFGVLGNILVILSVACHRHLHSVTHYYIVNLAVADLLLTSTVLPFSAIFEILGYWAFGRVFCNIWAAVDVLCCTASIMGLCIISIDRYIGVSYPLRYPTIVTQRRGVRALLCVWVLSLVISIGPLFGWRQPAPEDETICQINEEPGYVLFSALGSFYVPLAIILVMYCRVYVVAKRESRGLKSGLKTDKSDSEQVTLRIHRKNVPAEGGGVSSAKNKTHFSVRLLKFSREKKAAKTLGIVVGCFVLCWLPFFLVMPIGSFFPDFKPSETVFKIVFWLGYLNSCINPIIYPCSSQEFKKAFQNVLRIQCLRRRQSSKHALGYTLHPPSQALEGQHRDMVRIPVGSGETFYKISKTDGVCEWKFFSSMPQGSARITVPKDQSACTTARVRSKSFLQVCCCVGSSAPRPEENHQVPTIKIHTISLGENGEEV
# Outline: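 Rat frontal cortex tissue as α1 receptor source, 7-methoxy-[3H]-prazosin as radioligand, clozapine as reference. Ki obtained by Cheng–Prusoff transformation; mean of at least two determinations ± SEM.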
# [4] = target: T1, D(4) dopamine receptor; experiment: Inhibitory concentration required to reverse the dopamine inhibition of forskolin-stimulated adenyl cyclase activity in CHO cells stably expressing hD4 receptor; assay type: functional, cell-based
# [5] = target: T2, D(2) dopamine receptor; experiment: Inhibition of [3H]spiperone binding to human Dopamine receptor D2S stably transfected in GH4C1 (rat pituitary) cells at 100 nM; conditions: Pituitary gland cell
# [6] = target: T4, Adrenergic receptor alpha-1 (Rattus norvegicus) (UniProt P15823+P23944+P43140); experiment: Inhibition of 7-methoxy-[3H]-prazosin binding to Alpha-1 adrenergic receptor in rat frontal cortex tissue at 100 nM
# [7] = target: T5, D(4) dopamine receptor (Homo sapiens) (UniProt P21917); experiment: Inhibition of [3H]spiperone binding to human Dopamine receptor D4.2 stably transfected in human embryonic kidney […] cells at 100 nM
# T5 sequence (whole entry): T1 sequence (P21917 whole entry)
# [8] = target: T4, Adrenergic receptor alpha-1 (Rattus norvegicus); experiment: Inhibition of 7-methoxy-[3H]-prazosin binding to Alpha-1 adrenergic receptor in rat frontal cortex tissue at 100 nM; IA denotes inactive
# [9] = target: T2, D(2) dopamine receptor; experiment: Inhibition of [3H]spiperone binding to human Dopamine receptor D2S stably transfected in GH4C1 (rat pituitary) cells at 100 nM; IA denotes inactive; conditions: Pituitary gland cell
# T2 sequence (P14416 whole entry): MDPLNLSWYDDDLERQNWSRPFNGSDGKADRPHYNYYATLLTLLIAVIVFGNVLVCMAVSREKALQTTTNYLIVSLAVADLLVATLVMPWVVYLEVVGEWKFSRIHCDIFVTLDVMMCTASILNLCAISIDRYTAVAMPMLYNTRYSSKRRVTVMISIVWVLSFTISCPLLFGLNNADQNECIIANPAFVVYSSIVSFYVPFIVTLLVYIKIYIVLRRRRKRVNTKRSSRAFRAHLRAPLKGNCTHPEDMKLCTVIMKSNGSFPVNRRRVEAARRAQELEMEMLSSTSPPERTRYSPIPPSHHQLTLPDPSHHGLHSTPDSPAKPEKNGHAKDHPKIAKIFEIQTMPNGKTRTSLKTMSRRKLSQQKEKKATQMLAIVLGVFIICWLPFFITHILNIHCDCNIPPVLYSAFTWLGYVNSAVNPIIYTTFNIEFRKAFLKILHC
Structure (SMILES),Ki [1],Ki [2],Ki [3],further results
CSc1ccc(-c2ccc(C(=O)NC3CCN(Cc4ccccc4)C3)cc2)cc1 (configuration not stated),0.017 µM,4 µM,–,–
O=C(NC1CCN(Cc2ccccc2)C1)c1ccc(-c2cccc(F)c2)cc1 (configuration not stated),0.017 µM,4 µM,–,–
O=C(NC1CCN(Cc2ccccc2)C1)c1cccc(-c2ccccc2)c1 (configuration not stated),0.004 µM,0.15 µM,–,–
O=C(N[C@@H]1CCN(Cc2ccccc2)C1)c1ccc(-c2cccs2)cc1,0.024 µM,1.5 µM,0.33 µM,–
O=C(NC1CCN(Cc2ccccc2)C1)c1ccc(-c2ccc(F)cc2)cc1 (configuration not stated),0.008 µM,0.12 µM,–,–
O=C(N[C@@H]1CCN(Cc2ccccc2)C1)c1ccc(-c2ccsc2)cc1,0.018 µM,0.9 µM,0.17 µM,–
Nc1cccc(-c2ccc(C(=O)NC3CCN(Cc4ccccc4)C3)cc2)c1 (configuration not stated),0.024 µM,5 µM,–,–
O=C(NC1CCN(Cc2ccccc2)C1)c1ccc(-c2ccc(C(F)(F)F)cc2)cc1 (configuration not stated),0.017 µM,8 µM,–,–
O=C(NC1CCN(Cc2ccccc2)C1)c1ccc(-c2cccs2)cc1 (configuration not stated),0.003 µM,0.84 µM,–,–
O=C(N[C@H]1CCN(Cc2ccccc2)C1)c1cccc(-c2cccs2)c1,0.0015 µM,0.06 µM,0.16 µM,–
O=C(NC1CCN(Cc2ccccc2)C1)c1ccc(-c2ccccc2)cc1 (configuration not stated),0.003 µM,0.6 µM,–,IC50 [4]: 1.5 µM
O=Cc1ccc(-c2ccc(C(=O)NC3CCN(Cc4ccccc4)C3)cc2)cc1 (configuration not stated),0.07 µM,3.7 µM,–,–
O=C(N[C@H]1CCN(Cc2ccccc2)C1)c1cccc(-c2ccsc2)c1,0.002 µM,0.07 µM,0.14 µM,–
O=C(N[C@@H]1CCN(Cc2ccccc2)C1)c1cccc(-c2ccsc2)c1,0.0034 µM,0.094 µM,0.17 µM,–
O=C(NC1CCN(Cc2ccccc2)C1)c1ccc(-c2ccsc2)cc1 (configuration not stated),0.002 µM,1.2 µM,–,–
CN(C(=O)c1ccc(-c2ccsc2)cc1)[C@H]1CCN(Cc2ccccc2)C1,–,–,–,inhibition [5]: 7.4%; inhibition [6]: 0.29%; inhibition [7]: 40%
O=Cc1ccccc1-c1ccc(C(=O)NC2CCN(Cc3ccccc3)C2)cc1 (configuration not stated),0.036 µM,3.1 µM,–,–
O=C(N[C@H]1CCN(Cc2ccccc2)C1)c1ccc(-c2cccs2)cc1,0.003 µM,0.98 µM,1.2 µM,–
O=S(=O)(N[C@H]1CCN(Cc2ccccc2)C1)c1ccc(-c2cccs2)cc1,–,–,–,inhibition [8]: inactive; inhibition [9]: inactive; inhibition [7]: 13%
O=C(NC1CCN(Cc2ccccc2)C1)c1ccc(-c2ccc(Cl)cc2)cc1 (configuration not stated),0.005 µM,2.6 µM,–,–
O=C(N[C@H]1CCN(Cc2ccccc2)C1)c1ccc(-c2ccsc2)cc1,0.002 µM,1 µM,0.61 µM,–
